Experimental data from ChEMBL document CHEMBL1124476, “1-(2-aminoethyl)-6-aryl-4H- [1,2,4]triazolo[4,3-a][1,4]benzodiazepines with diuretic and natriuretic activity” (J Med Chem, 1989).

Legend:
Rattus norvegicus [1] = experiment: Mean excretion of sodium in conscious rats at a dose of 30 mg/kg given orally; type: ADME, organism-based; set-up: dose 30 mg/kg, route oral; conditions: in vivo, po
How it was run: (§1)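 Male Sprague-Dawley rats, about 160 g, fasted 24 h and water withheld 1 1/2 h beforehand; food and water withheld during the test. Dosing by gavage with 25 mL/kg 0.9% saline containing 0.5% (carboxymethyl)cellulose, agent dissolved or suspended. Three cages of two rats each per dose, held in metabolism cages. Urine collected over 5 h. Volume given in mL, Na+ in mequiv. Significance versus control at P < 0.05.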

Rattus norvegicus [2] = experiment: Mean excretion of potassium in conscious rats at a dose of 10 mg/kg given orally; type: ADME, organism-based; set-up: dose 10 mg/kg, route oral; conditions: in vivo, po
How it was run: (§2)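 Secondary dose-response in male Sprague-Dawley rats (~160 g), fasted and hydrated as in the primary screen. Oral gavage at 0.3-100 mg/kg in 25 mL/kg saline/0.5% CMC, three cages of two rats per dose. Urine collected 5 h; Na, K, Cl, HCO3 measured. Values are mean excretion (mequiv), compared with controls at P < 0.05.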

Rattus norvegicus [3] = experiment: Mean excretion of chloride in conscious rats at a dose of 30 mg/kg given orally; type: ADME, organism-based; set-up: dose 30 mg/kg, route oral; conditions: in vivo, po; how it was run: as §2
Rattus norvegicus [4] = experiment: Mean excretion of […] in conscious rats at a dose of 1.0 mg/kg given orally; type: ADME, organism-based; set-up: dose 1 mg/kg, route oral; conditions: in vivo, po; how it was run: as §1
Rattus norvegicus [5] = experiment: Mean excretion of potassium in conscious rats at a dose of 0.3 mg/kg given orally; type: ADME, organism-based; set-up: dose 0.3 mg/kg, route oral; conditions: in vivo, po; how it was run: as §2
Rattus norvegicus [6] = organism: Rattus norvegicus; experiment: […]; type: ADME, organism-based, Urine; set-up: dose 30 mg/kg, route oral; conditions: in vivo, po, 30 mg/kg; how it was run: as §1
Rattus norvegicus [7] = experiment: Mean excretion of potassium in conscious rats at a dose of 30 mg/kg given orally; type: ADME, organism-based; set-up: dose 30 mg/kg, route oral; conditions: in vivo, po; how it was run: as §2
Rattus norvegicus [8] = experiment: Mean excretion of potassium in conscious rats at a dose of 1.0 mg/kg given orally; type: ADME, organism-based; set-up: dose 1 mg/kg, route oral; conditions: in vivo, po; how it was run: as §2
Rattus norvegicus [9] = organism: Rattus norvegicus; experiment: […]; type: ADME, organism-based, Urine; set-up: dose 1 mg/kg, route oral; conditions: in vivo, po, 1 mg/kg
How it was run: (§3)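 Dose-response test in male Sprague-Dawley rats of about 160 g, fasted 24 h, with water withheld 1½ h before and during the test. Each rat got a single gavage of 25 mL/kg 0.9% saline with 0.5% carboxymethylcellulose carrying the agent (0.3–100 mg/kg range). Rats were housed two per metabolism cage, and urine was collected for 5 h. Mean urine volume (mL) was compared with controls (P < 0.05).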

[10] = Diuretic activity at 40 mg/kg (screening dose-84.7 umol/kg) in […] in a two stage experiment; T/C1.2 = urine vol of treated rats / urine vol of control rats; type: functional
How it was run: (§4)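 40 mg/kg given by gavage in 25 mL/kg 0.9% saline with 0.5% (carboxymethyl)cellulose. Four rats per agent, two per metabolism cage; 20 controls; 5 h urine. T/C = treated/control urine volume. Stage-1 T/C of 1.66 or more leads to stage 2; product T/C1·T/C2 of 3.34 or more counts as active.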

Rattus norvegicus [11] = organism: Rattus norvegicus; experiment: […]; type: ADME, organism-based, Urine; set-up: dose 100 mg/kg, route oral; conditions: in vivo, po, 100 mg/kg; how it was run: as §1
Rattus norvegicus [12] = experiment: (§5) Mean excretion of Cl- in conscious rats at a dose of 0.3 mg/kg given orally; type: ADME, organism-based, Urine; set-up: dose 0.3 mg/kg, route oral; conditions: in vivo, po; how it was run: as §3
Rattus norvegicus [13] = experiment: Mean excretion of sodium in conscious rats at a dose of 0.3 mg/kg given orally; type: ADME, organism-based; set-up: dose 0.3 mg/kg, route oral; conditions: in vivo, po; how it was run: as §1
Rattus norvegicus [14] = experiment: Mean excretion of potassium in conscious rats at a dose of 100 mg/kg given orally; type: ADME, organism-based; set-up: dose 100 mg/kg, route oral; conditions: in vivo, po; how it was run: as §2
Rattus norvegicus [15] = experiment: Mean excretion of chloride in conscious rats at a dose of 100 mg/kg given orally; type: ADME, organism-based; set-up: dose 100 mg/kg, route oral; conditions: in vivo, po; how it was run: as §2
Rattus norvegicus [16] = organism: Rattus norvegicus; experiment: […]; type: ADME, organism-based, Urine; set-up: dose 0.3 mg/kg, route oral; conditions: in vivo, po, 0.3 mg/kg; how it was run: as §3
Rattus norvegicus [17] = experiment: Mean excretion of chloride in conscious rats at a dose of 3.0 mg/kg given orally; type: ADME, organism-based; set-up: dose 3 mg/kg, route oral; conditions: in vivo, po; how it was run: as §2
Rattus norvegicus [18] = experiment: Mean excretion of sodium in conscious rats at a dose of 100 mg/kg given orally; type: ADME, organism-based; set-up: dose 100 mg/kg, route oral; conditions: in vivo, po; how it was run: as §1
Rattus norvegicus [19] = experiment: Mean excretion of potassium in conscious rats at a dose of 3.0 mg/kg given orally; type: ADME, organism-based; set-up: dose 3 mg/kg, route oral; conditions: in vivo, po; how it was run: as §2
Rattus norvegicus [20] = experiment: Mean excretion of chloride in conscious rats at a dose of 10 mg/kg given orally; type: ADME, organism-based; set-up: dose 10 mg/kg, route oral; conditions: in vivo, po; how it was run: as §2
Rattus norvegicus [21] = organism: Rattus norvegicus; experiment: […]; type: ADME, organism-based, Urine; set-up: dose 10 mg/kg, route oral; conditions: in vivo, po, 10 mg/kg; how it was run: as §1
Rattus norvegicus [22] = experiment: Mean excretion of sodium in conscious rats at a dose of 10 mg/kg given orally; type: ADME, organism-based; set-up: dose 10 mg/kg, route oral; conditions: in vivo, po; how it was run: as §1
[23] = Diuretic activity at 40 mg/kg (screening dose-84.7 umol/kg) in […] in a one stage experiment; T/C = urine vol of treated rats / urine vol of control rats; type: functional; how it was run: as §4
Rattus norvegicus [24] = experiment: Mean excretion of sodium in conscious rats at a dose of 3.0 mg/kg given orally; type: ADME, organism-based; set-up: dose 3 mg/kg, route oral; conditions: in vivo, po; how it was run: as §1
Rattus norvegicus [25] = organism: Rattus norvegicus; experiment: […]; type: ADME, organism-based, Urine; set-up: dose 3 mg/kg, route oral; conditions: in vivo, po, 3 mg/kg; how it was run: as §1
Rattus norvegicus [26] = experiment: Mean excretion of chloride in conscious rats at a dose of 1.0 mg/kg given orally; type: ADME, organism-based; set-up: dose 1 mg/kg, route oral; conditions: in vivo, po; how it was run: as §2
[27] = Diuretic activity at 40 mg/kg (screening dose-90.1 umol/kg) in […] in a one stage experiment; T/C = urine vol of treated rats / urine vol of control rats; type: functional; how it was run: as §4
[28] = as §5; type: functional, Urine; conditions: route oral; how it was run: as §3
[29] = Mean excretion of Cl- in conscious rats at a dose of 1.0 mg/kg given orally; type: functional, Urine; conditions: route oral; how it was run: as §3
[30] = Diuretic activity at 40 mg/kg (screening dose-90.5 uM/Kg) in […] in a two stage experiment; T/C1.2 = urine vol of treated rats / urine vol of control rats; type: functional; how it was run: as §4

Mean excretion of Na+ (Rattus norvegicus [1]) [m equiv] | Mean excretion of K+ (Rattus norvegicus [2]) [m equiv] | Mean excretion of Na+ (Rattus norvegicus [4]) [m equiv] | Mean excretion of K+ (Rattus norvegicus [5]) [m equiv] | Mean urine volume (Rattus norvegicus [6]) [mL] | Mean excretion of K+ (Rattus norvegicus [7]) [m equiv] | Mean excretion of K+ (Rattus norvegicus [8]) [m equiv] | Mean urine volume (Rattus norvegicus [11]) [mL] | Mean excretion of Na+ (Rattus norvegicus [13]) [m equiv] | Mean excretion of K+ (Rattus norvegicus [14]) [m equiv] | Mean excretion of Na+ (Rattus norvegicus [18]) [m equiv] | Mean excretion of K+ (Rattus norvegicus [19]) [m equiv] | Mean urine volume (Rattus norvegicus [21]) [mL] | Mean excretion of Na+ (Rattus norvegicus [22]) [m equiv] | Mean excretion of Na+ (Rattus norvegicus [24]) [m equiv] | Mean urine volume (Rattus norvegicus [25]) [mL] | SMILES | Mean excretion of Cl- (Rattus norvegicus [3]) [m equiv] | Mean excretion of Cl- (Rattus norvegicus [12]) [m equiv] | Mean excretion of Cl- (Rattus norvegicus [15]) [m equiv] | Mean excretion of Cl- (Rattus norvegicus [17]) [m equiv] | further results
 |  |  |  |  |  |  |  |  |  |  |  |  |  |  |  | Clc1ccc2c(c1)C(c1ccccc1)=NCc1nnc(C(CN3CCCC3)c3ccccc3)n1-2 (centres undefined) |  |  |  |  | T/C 1 [27]: 1.33
1.86 | 0.31 | 1.59 | 0.26 | 10.03 | 0.3 | 0.32 | 10.61 | 1.32 | 0.36 | 1.9 | 0.34 | 9.24 | 1.86 | 1.66 | 8.48 | NS(=O)(=O)c1cc2c(cc1Cl)NCNS2(=O)=O [HYDROCHLOROTHIAZIDE] | 2.03 | 1.42 | 2.09 | 1.78 | Mean urine volume [28]: 7.18 mL; Mean excretion of Cl- (Rattus norvegicus [20]): 1.91 m equiv; Mean urine volume [29]: 8.87 mL; Mean excretion of Cl- (Rattus norvegicus [26]): 1.77 m equiv
1.41 | 0.08 | 0.6 | 0.12 | 9.28 | 0.04 | 0.1 | 7.01 | 0.4 | 0.06 | 0.88 | 0.1 | 6.45 | 1 | 0.83 | 4.32 | Nc1nc(N)c2nc(-c3ccccc3)c(N)nc2n1 | 1.15 | 0.47 | 0.7 | 0.74 | Mean urine volume (Rattus norvegicus [9]): 3.5 mL; Mean urine volume (Rattus norvegicus [16]): 2.22 mL; Mean excretion of Cl- (Rattus norvegicus [20]): 0.81 m equiv; Mean excretion of Cl- (Rattus norvegicus [26]): 0.68 m equiv
2.37 | 0.34 | 0.83 | 0.22 | 18.3 | 0.46 | 0.21 | 27.8 | 0.82 | 0.67 | 3.52 | 0.27 | 8.48 | 1.13 | 0.86 | 5.23 | NS(=O)(=O)c1cc(C(=O)O)c(NCc2ccco2)cc1Cl [FUROSEMIDE] |  |  |  |  | Mean urine volume [28]: 4.45 mL; Mean urine volume [29]: 4.7 mL

SMILES | Mean excretion of Na+ (Rattus norvegicus [1]) [m equiv] | Mean excretion of K+ (Rattus norvegicus [2]) [m equiv] | Mean excretion of Na+ (Rattus norvegicus [4]) [m equiv] | Mean excretion of K+ (Rattus norvegicus [5]) [m equiv] | Mean urine volume (Rattus norvegicus [6]) [mL] | Mean excretion of K+ (Rattus norvegicus [7]) [m equiv] | Mean excretion of K+ (Rattus norvegicus [8]) [m equiv] | Mean urine volume (Rattus norvegicus [11]) [mL] | Mean excretion of Na+ (Rattus norvegicus [13]) [m equiv] | Mean excretion of K+ (Rattus norvegicus [14]) [m equiv] | Mean excretion of Na+ (Rattus norvegicus [18]) [m equiv] | Mean excretion of K+ (Rattus norvegicus [19]) [m equiv] | Mean urine volume (Rattus norvegicus [21]) [mL] | Mean excretion of Na+ (Rattus norvegicus [22]) [m equiv] | Mean excretion of Na+ (Rattus norvegicus [24]) [m equiv] | Mean urine volume (Rattus norvegicus [25]) [mL] | Mean excretion of Cl- (Rattus norvegicus [3]) [m equiv] | Mean excretion of Cl- (Rattus norvegicus [12]) [m equiv] | Mean excretion of Cl- (Rattus norvegicus [15]) [m equiv] | Mean excretion of Cl- (Rattus norvegicus [17]) [m equiv] | further results
COc1ccc(C(CN(C)C)c2nnc3n2-c2ccc(Cl)cc2C(c2ccccc2)=NC3)cc1 (centres undefined) | 1.58 | 0.19 | 0.66 | 0.23 | 10.47 | 0.18 | 0.25 | 12.25 | 0.67 | 0.26 | 1.91 | 0.23 | 5.74 | 0.93 | 0.68 | 4.98 | 1.55 | 0.71 | 1.65 | 0.75 | Mean urine volume (Rattus norvegicus [9]): 4.81 mL; T/C 1.2 [10]: 5.57; Mean urine volume (Rattus norvegicus [16]): 4.13 mL; Mean excretion of Cl- (Rattus norvegicus [20]): 0.93 m equiv; T/C 1 [23]: 2.77; Mean excretion of Cl- (Rattus norvegicus [26]): 0.71 m equiv
COc1cccc(C(CN(C)C)c2nnc3n2-c2ccc(Cl)cc2C(c2ccccc2)=NC3)c1 (centres undefined) | 1.99 | 0.17 | 0.64 | 0.22 | 12.21 | 0.24 | 0.21 | 12.03 | 0.52 | 0.3 | 1.76 | 0.17 | 5.99 | 1.13 | 0.79 | 4.29 | 1.99 | 0.59 | 1.8 | 0.78 | T/C 1.2 [30]: 7.31; Mean urine volume (Rattus norvegicus [9]): 3.74 mL; Mean urine volume (Rattus norvegicus [16]): 3.37 mL; Mean excretion of Cl- (Rattus norvegicus [20]): 1.11 m equiv; T/C 1 [23]: 3.18; Mean excretion of Cl- (Rattus norvegicus [26]): 0.72 m equiv
